Test results as given in publication PMC7254033 (Saudi Journal of Biological Sciences, 2019).
In brackets after ≈: the same amount, converted by molar mass. Marks after values point to notes of the source that are not given here.

Legend:
[1] = DPPH radical scavenging activity; settings: 30 mins in the dark, absorbance at 517 nm
How it was run: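 DPPH was made up at 0.02% in methanol ([…]), stored closed away from light and heat. Serial dilutions of test compound were mixed with the DPPH solution to eight final two-fold concentrations, with ascorbic acid treated identically as positive control. Mixtures stood 30 min in the dark at room temperature. Absorbance at 517 nm was read against blank. % scavenging = (Ao − As)/Ao × 100, and IC50 was deduced from it. Triplicate.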

[2] = system: Candida albicans NR-29450; experiment: Anti-yeast activity, CLSI M27-A3 microdilution MIC; format: cell-based; settings: NR29450, 48 h, read-out: Antifungal activity Minimal Inhibitory Concentrations, C. albicans
How it was run: (§1)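 Broth microdilution per CLSI M27-A3 in RPMI 1640 with two-fold serial dilutions over ten concentrations, alongside fluconazole reference dilutions. Strains were kept on agar slopes at 4 °C and subcultured for 48 h before each run. Inoculum was standardized at 2.50 × 10^3 cells/mL, with a blank sterility column. Plates were incubated 48 h at 37 °C. MIC was the lowest concentration with no visible turbidity. Tested in triplicate.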

[3] = system: Candida krusei ATCC 6258; experiment: Anti-yeast activity, CLSI M27-A3 microdilution MIC; format: cell-based; settings: for Antifungal activity, folds less than fuconazole: strain not given, fits C. krusei of Table 3
How it was run: as §1

[4] = system: Candida glabrata isolate; experiment: Anti-yeast activity, CLSI M27-A3 microdilution MIC; format: cell-based; settings: 48 h, 37 °C
How it was run: as §1

[5] = system: zymosan stimulated human whole blood phagocytes; experiment: Oxidative burst assay; format: cell-based; settings: read-out: ROS Inhibition (IC50 µg/mL)
How it was run: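 Diluted human whole blood phagocytes were stimulated with zymosan and intracellular ROS measured by luminol-enhanced chemiluminescence. Test compound was given at three concentrations (1, 10 and 100), with ibuprofen as standard anti-inflammatory drug. IC50 was derived.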

Row | SMILES | DPPH radical scavenging activity IC50 [1] | MIC [2] [µg/mL] | also measured
1 | CC1(C)CC[C@]2(C(=O)O)CC[C@]3(C)C(=CC[C@@H]4[C@@]5(C)CC[C@H](O)C(C)(C)[C@@H]5CC[C@]43C)[C@@H]2C1 [Compound 5, oleanolic acid] | ˃1000 µg/mL | 500 (≈ 1090 µM) | 
2 | C=C(C)[C@@H]1CC[C@]2(C)CC[C@]3(C)[C@H](CC[C@@H]4[C@@]5(C)CC[C@H](O)C(C)(C)[C@@H]5CC[C@]43C)[C@@H]12 [Compound 7, lupeol] | ˃1000 µg/mL | 500 (≈ 1170 µM) | Antifungal activity, folds less than fuconazole [3]: 5 folds
3 | C=C(C)[C@@H]1CC[C@]2(C(=O)O)CC[C@]3(C)[C@H](CC[C@@H]4[C@@]5(C)CC[C@H](O)C(C)(C)[C@@H]5CC[C@]43C)[C@@H]12 [Compound 8, betulinic acid] | ˃1000 µg/mL | 500 (≈ 1090 µM) | Antifungal activity, folds less than fuconazole [3]: 5 folds
4 | OC(Cn1cncn1)(Cn1cncn1)c1ccc(F)cc1F [Fluconazol, fluconazole, reference compound] |  |  | Antifungal activity Minimal Inhibitory Concentrations, C. glabrata [4]: 50 µg/mL; Antifungal activity Minimal Inhibitory Concentrations, C. krusei ([3]; 48 h, 37 °C): 50 µg/mL
5 | CC(C)Cc1ccc(C(C)C(=O)O)cc1 (centres unmarked) [Ibuprofen] |  |  | IC50 [5]: 11.2 ± 1.9 µg/mL (≈ 54.3 µM)

Further lines, with some results ahead:

Row | DPPH radical scavenging activity IC50 [1] | MIC [2] [µg/mL] | SMILES | also measured
6 | ˃1000 µg/mL | 500 (≈ 1180 µM) | C=C(C)[C@@H]1CC[C@]2(C)CC[C@]3(C)[C@H](CC[C@@H]4[C@@]5(C)CCC(=O)C(C)(C)[C@@H]5CC[C@]43C)[C@@H]12 [Compound 10, lupenone] | 
7 | 3.343 ± 0.271^a µg/mL |  | O=C1O[C@H]([C@@H](O)CO)C(O)=C1O [Vitamin C, ascorbic acid, reference compound] | 
